Active and inactive are the calls of the source. No cut-off for these calls is given here.
Columns and labels:
U-251 [1] = assay: Cytotoxicity against human U251MG cells at 2.5 to 5 uM after 19 hrs; assay type: functional, cell-based
[2] = target: RAC-alpha serine/threonine-protein kinase (Homo sapiens) (UniProt P31749); assay: Modulation of Akt phosphorylation in human U251MG cells at 5 uM after 0.5 to 24 hrs by immunoblot analysis; assay type: cell-based; details: U-251
In short: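 U251MG cells treated with 5 μM compound for 0–24 h; whole-cell lysates of equal total protein immunoblotted. Controls were 0.025% DMSO-treated cells. Representative of 2–4 independent determinations.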

Glioma cell [3] = assay: Cytotoxicity against human Glioma (G22) patient-derived mouse xenograft cells at 5 uM after 24 hrs by cyquant assay; assay type: functional, cell-based
[4] = target: T1, Signal transducer and activator of transcription 1 (Mus musculus) (UniProt P42225); assay: Modulation of EGF-induced Stat1 phosphorylation in mouse NIH3T3 cells expressing human EGFR at 5 uM preincubated for 3 hrs followed by stimulation with 1 ug/ml EGF for 12 mins by immunoblot analysis; assay type: cell-based
T1 sequence (whole entry): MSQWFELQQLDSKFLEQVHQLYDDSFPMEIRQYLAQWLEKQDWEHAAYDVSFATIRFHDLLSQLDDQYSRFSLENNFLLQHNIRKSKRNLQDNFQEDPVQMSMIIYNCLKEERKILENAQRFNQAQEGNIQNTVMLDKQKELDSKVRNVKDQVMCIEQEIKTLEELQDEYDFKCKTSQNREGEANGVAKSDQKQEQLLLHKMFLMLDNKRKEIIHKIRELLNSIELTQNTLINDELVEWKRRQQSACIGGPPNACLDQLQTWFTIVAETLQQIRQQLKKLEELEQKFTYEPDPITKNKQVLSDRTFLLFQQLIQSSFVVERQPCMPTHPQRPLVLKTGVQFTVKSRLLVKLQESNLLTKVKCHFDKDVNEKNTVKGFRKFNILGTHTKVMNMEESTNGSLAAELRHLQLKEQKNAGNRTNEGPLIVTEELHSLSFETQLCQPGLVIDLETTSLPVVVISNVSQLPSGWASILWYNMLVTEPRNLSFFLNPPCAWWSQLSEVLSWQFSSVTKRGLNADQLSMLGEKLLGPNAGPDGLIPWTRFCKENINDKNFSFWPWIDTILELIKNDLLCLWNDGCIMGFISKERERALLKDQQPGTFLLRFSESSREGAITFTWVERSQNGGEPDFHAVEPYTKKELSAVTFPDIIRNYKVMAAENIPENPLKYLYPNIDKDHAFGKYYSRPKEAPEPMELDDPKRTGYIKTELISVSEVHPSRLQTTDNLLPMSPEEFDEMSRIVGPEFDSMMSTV
In short: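 Whole-cell lysates of equal total protein from NIH3T3/hEGFR fibroblasts, pretreated with or without 5 μM compound (control 0.025% DMSO) for 3 h, then stimulated with 1 μg/ml EGF for 12 min. SDS-PAGE immunoblotting for pStat1/Stat1 and pStat5/Stat5 with β-actin or GAPDH loading controls. Representative of 2–4 independent determinations.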

U-251 [5] = assay: Antimitotic activity in human U251MG cells assessed as defect in sister chromatid segragation at 8 uM after 15 hrs confocal microscopic analysis; assay type: functional, cell-based
In short: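 U251MG on coverslips synchronized by double thymidine block (2 mM), released 9 h, treated 15 h (8 μM; paclitaxel 100 nM). Fixed 4% paraformaldehyde, digitonin-permeabilized, BSA-blocked, stained for β-tubulin and MAP1B with DAPI counterstain; chromatid structure and segregation scored by confocal microscopy.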

Mus musculus [6] = assay: Toxicity in mouse xenografted with U251MG cells assessed as loss of appetite at 2 mg/kg three times a week for 33 days administered via oral gavage; assay type: organism-based, U-251; details: in vivo, 792 h
In short: (§1)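 Four-week-old female athymic nude mice, injected subcutaneously in the left flank with 7.3×10^6 U251MG cells in PBS/matrigel (1:1). Tumors of 170–250 mm^3 formed by day 20, and groups were matched for mean size. Dosing was 2 mg/kg by oral gavage, three times weekly for 33 days, with 1% DMSO vehicle. Animals were monitored daily and weighed every 3 days.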

[7] = Decrease in vimentin expression in human U251MG cells at 5 uM for 2 hrs by immunoblot analysis; assay type: functional, cell-based; details: U-251
Mus musculus [8] = assay: Toxicity in mouse xenografted with U251MG cells assessed as lethargy at 2 mg/kg three times a week for 33 days administered via oral gavage; assay type: organism-based, U-251; details: in vivo, 792 h; in short: as §1
Mus musculus [9] = assay: Toxicity in mouse xenografted with U251MG cells assessed as effect on body weight at 2 mg/kg three times a week for 33 days administered via oral gavage; assay type: organism-based, U-251; details: in vivo, 792 h; in short: as §1
[10] = target: Stalled ribosome sensor GCN1 (Homo sapiens) (UniProt Q92616); assay: Decrease in GCN1 expression in human U251MG cells at 5 uM for 2 hrs by immunoblot analysis; assay type: functional, cell-based; details: U-251
[11] = target: Heat shock protein 105 kDa (Homo sapiens) (UniProt Q92598); assay: Decrease in Hsp105 expression in human Glioma (G22) patient derived xenograft cells at 5 uM for 2 hrs by immunoblot analysis; assay type: functional; details: Glioma cell
[12] = target: Microtubule-associated protein 1B (Homo sapiens) (UniProt P46821); assay: Decrease in MAP1B expression in human Glioma (G22) patient derived xenograft cells at 5 uM for 2 hrs by immunoblot analysis; assay type: functional; details: Glioma cell
[13] = target: Microtubule-associated protein 1B (Homo sapiens) (UniProt P46821); assay: Decrease in MAP1B expression in human U251MG cells at 5 uM for 2 hrs by immunoblot analysis; assay type: functional, cell-based; details: U-251
U-251 [14] = assay: Increase in importin subunit alpha2 expression in human U251MG cells at 5 uM for 2 hrs by immunoblot analysis; assay type: functional, cell-based
[15] = target: Heat shock protein 105 kDa (Homo sapiens) (UniProt Q92598); assay: Decrease in Hsp105 expression in human U251MG cells at 5 uM for 2 hrs by immunoblot analysis; assay type: functional, cell-based; details: U-251
[16] = target: Stalled ribosome sensor GCN1 (Homo sapiens) (UniProt Q92616); assay: Decrease in GCN1 expression in human U373MG cells at 5 uM for 2 hrs by immunoblot analysis; assay type: functional, cell-based; details: U-373MG ATCC
[17] = target: Heat shock protein 105 kDa (Homo sapiens) (UniProt Q92598); assay: Decrease in Hsp105 expression in human U373MG cells at 5 uM for 2 hrs by immunoblot analysis; assay type: functional, cell-based; details: U-373MG ATCC
U373 MG = assay: Increase in importin subunit alpha2 expression in human U373MG cells at 5 uM for 2 hrs by immunoblot analysis; assay type: functional, cell-based; details: U-373MG ATCC
U-251 [18] = assay: Antitumor activity against human U251MG cells xenografted in mouse assessed as decrease in Stat3 level in tumor at 2 mg/kg three times a week for 33 days administered via oral gavage by immunoblot analysis; assay type: functional, organism-based
In short: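 Female athymic nude mice, 4 weeks old, given subcutaneous flank injections of 7.3×10^6 U251MG cells in PBS/matrigel; dosing began at 170–250 mm3 tumors (day 20). Oral gavage 2 mg/kg, vehicle 1% DMSO, for 33 days. Caliper volumes V = 0.52×a²×b, compared with vehicle by paired t test; tumor lysates immunoblotted for pStat3, Stat3, GAPDH.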

Glioma cell [19] = assay: Increase in importin subunit alpha2 expression in human Glioma (G22) patient derived xenograft cells at 5 uM for 2 hrs by immunoblot analysis; assay type: functional
U-251 [20] = assay: Antiproliferative activity against human U251MG cells at 5 uM for 24 hrs by BrdU incorporation assay; assay type: functional, cell-based
In short: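 U251MG on glass coverslips treated with DMSO or 5 μM compound for 3–24 h; 10 μM BrdU added during the last 2 h. Cells fixed in 4% paraformaldehyde, stained with anti-BrdU antibody, DAPI counterstained, imaged by fluorescence microscopy and counted.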

Stalled ribosome sensor GCN1 (Homo sapiens), sequence (Q92616 whole entry): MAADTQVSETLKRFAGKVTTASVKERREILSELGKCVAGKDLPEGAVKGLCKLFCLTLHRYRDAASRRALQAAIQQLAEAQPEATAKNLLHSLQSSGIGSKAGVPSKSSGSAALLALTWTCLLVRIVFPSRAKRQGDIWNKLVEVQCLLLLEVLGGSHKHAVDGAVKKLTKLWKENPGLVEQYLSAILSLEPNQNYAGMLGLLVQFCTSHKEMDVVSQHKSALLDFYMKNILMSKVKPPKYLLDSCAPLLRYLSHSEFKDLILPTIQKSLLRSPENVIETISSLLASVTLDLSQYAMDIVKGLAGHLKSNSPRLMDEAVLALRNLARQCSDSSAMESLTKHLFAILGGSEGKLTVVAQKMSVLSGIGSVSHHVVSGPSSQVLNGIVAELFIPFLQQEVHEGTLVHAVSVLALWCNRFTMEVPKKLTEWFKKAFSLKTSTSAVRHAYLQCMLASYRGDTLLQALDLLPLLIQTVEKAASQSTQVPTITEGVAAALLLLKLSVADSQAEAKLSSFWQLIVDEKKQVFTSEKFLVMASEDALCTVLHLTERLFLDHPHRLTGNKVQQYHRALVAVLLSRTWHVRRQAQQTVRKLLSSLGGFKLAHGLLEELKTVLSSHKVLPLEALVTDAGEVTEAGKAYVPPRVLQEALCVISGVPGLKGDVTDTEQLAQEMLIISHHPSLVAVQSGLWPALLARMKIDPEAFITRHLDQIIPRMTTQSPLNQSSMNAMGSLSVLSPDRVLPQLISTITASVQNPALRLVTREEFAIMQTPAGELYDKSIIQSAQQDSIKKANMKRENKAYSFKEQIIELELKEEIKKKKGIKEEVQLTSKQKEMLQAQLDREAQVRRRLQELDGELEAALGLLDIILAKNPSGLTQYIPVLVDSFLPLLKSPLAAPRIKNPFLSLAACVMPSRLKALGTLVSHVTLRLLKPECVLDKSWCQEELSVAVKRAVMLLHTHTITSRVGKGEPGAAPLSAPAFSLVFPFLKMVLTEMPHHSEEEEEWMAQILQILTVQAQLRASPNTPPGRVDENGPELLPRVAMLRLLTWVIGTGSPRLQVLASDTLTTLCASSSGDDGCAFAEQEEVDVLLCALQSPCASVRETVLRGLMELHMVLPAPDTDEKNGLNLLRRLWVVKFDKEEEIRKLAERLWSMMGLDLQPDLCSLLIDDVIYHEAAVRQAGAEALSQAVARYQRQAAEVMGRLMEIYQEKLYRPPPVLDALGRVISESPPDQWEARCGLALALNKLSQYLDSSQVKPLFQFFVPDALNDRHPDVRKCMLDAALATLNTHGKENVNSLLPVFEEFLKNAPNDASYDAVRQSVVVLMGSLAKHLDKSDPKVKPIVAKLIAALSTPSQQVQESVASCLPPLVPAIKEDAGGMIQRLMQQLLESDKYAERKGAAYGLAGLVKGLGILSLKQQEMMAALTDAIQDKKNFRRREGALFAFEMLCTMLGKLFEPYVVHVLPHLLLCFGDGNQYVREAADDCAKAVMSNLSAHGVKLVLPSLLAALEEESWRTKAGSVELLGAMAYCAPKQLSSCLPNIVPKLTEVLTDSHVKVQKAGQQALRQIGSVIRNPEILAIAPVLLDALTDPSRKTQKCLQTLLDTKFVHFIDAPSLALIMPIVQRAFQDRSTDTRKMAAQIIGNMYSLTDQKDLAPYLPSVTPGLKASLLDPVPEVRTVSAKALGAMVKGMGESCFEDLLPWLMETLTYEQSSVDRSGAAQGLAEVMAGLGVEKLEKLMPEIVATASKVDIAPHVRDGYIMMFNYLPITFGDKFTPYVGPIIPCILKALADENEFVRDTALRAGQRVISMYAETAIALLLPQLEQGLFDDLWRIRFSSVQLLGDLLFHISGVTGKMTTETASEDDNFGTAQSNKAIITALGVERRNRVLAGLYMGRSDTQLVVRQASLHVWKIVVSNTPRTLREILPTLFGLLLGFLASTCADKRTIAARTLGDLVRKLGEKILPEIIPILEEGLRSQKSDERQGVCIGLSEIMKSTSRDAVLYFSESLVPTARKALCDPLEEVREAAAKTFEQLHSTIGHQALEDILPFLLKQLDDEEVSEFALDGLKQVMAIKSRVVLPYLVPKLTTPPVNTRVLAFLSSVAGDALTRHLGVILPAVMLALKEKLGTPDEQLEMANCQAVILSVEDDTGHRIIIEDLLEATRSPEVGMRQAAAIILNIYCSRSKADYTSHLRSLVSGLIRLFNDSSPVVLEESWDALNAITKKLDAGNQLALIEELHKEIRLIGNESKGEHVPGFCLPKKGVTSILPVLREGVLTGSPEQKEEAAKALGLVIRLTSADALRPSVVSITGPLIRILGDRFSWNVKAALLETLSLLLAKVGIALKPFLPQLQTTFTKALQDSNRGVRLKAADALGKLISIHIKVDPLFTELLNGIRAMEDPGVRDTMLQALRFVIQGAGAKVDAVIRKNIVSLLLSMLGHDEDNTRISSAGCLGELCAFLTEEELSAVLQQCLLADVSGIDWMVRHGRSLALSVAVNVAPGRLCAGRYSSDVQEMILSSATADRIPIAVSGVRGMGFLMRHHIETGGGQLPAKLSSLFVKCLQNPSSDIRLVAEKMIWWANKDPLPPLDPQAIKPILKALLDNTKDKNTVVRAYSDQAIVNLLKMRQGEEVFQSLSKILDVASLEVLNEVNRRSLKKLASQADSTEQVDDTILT
RAC-alpha serine/threonine-protein kinase (Homo sapiens), sequence (P31749 whole entry): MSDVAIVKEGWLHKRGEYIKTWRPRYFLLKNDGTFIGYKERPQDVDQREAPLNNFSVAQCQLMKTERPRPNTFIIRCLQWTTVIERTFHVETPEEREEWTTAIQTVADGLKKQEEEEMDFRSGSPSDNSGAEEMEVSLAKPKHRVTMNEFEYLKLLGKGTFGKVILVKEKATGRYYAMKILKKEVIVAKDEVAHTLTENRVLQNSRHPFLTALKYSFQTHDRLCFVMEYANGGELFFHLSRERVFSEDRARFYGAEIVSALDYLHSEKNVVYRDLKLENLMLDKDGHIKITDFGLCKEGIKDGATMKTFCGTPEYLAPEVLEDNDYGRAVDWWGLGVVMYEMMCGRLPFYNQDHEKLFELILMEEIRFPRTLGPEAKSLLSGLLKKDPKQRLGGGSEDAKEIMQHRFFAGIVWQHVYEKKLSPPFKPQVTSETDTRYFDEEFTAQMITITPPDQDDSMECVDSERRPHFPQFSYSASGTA
Heat shock protein 105 kDa (Homo sapiens), sequence (Q92598 whole entry): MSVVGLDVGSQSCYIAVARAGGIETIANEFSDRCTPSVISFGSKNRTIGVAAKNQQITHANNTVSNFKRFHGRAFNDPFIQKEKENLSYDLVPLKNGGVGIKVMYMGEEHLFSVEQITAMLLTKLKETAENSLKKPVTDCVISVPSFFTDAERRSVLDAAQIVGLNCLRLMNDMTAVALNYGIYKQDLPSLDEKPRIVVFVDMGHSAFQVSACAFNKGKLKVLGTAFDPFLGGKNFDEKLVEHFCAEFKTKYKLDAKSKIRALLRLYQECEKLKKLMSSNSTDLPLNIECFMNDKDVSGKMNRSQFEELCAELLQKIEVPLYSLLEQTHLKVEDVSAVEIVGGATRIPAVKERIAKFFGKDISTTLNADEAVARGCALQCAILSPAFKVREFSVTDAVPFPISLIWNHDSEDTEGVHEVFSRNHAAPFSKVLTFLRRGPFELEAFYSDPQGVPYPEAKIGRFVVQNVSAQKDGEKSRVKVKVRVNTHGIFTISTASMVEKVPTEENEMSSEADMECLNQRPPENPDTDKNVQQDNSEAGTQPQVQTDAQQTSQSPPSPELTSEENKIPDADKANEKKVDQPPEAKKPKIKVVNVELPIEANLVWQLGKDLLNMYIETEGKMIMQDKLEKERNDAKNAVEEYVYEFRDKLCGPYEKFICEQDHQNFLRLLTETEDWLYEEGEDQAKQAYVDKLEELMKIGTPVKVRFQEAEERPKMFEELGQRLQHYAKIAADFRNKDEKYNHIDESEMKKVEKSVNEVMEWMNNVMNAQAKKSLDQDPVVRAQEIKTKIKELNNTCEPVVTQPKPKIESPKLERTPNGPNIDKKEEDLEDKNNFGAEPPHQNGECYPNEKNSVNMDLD

Row | Activity [2] | inhibition [4] | inhibition [10] | inhibition [11] | inhibition [12] | inhibition [13] | inhibition [15] | inhibition [16] | inhibition [17] | Structure (SMILES) | Activity (U-251 [1]) | Activity (Glioma cell [3]) | Activity (U-251 [5]) | Activity (Mus musculus [6]) | inhibition [7] | Activity (Mus musculus [8]) | Activity (Mus musculus [9]) | Activity (U-251 [14]) | Activity (U373 MG) | Activity (U-251 [18]) | Activity (Glioma cell [19]) | further results
1 | inactive | inactive | – | – | – | – | – | – | – | C/C=C(\C)C(=O)O[C@H]1C[C@@H](C)[C@]2(OC)CC[C@](C)(/C=C3/OC(=O)C(COC(C)=O)=C31)O2 | inactive | Active | – | – | – | – | – | – | – | – | – | –
2 | inactive | inactive | Active | Active | Active | Active | Active | Active | Active | C/C=C(\C)C(=O)OCC1=C2/C(=C\[C@@]3(C)CC[C@](O)(O3)[C@H](C)C[C@@H]2O)OC1=O | inactive | Active | Active | Non-toxic | Active | Non-toxic | Non-toxic | Active | Active | Active | Active | Activity (U-251 [20]): Active
3 | inactive | inactive | Active | Active | Active | Active | Active | Active | Active | C/C=C(\C)C(=O)O[C@H]1C[C@@H](C)[C@]2(O)CC[C@](C)(/C=C3/OC(=O)C(COC(C)=O)=C31)O2 | inactive | Active | Active | Non-toxic | Active | Non-toxic | Non-toxic | Active | Active | Active | Active | Activity (U-251 [20]): Active
